Assay results as given in ChEMBL document CHEMBL2384917, “Design, synthesis and biological evaluation of novel 3,4,5-trisubstituted aminothiophenes as inhibitors of p53-MDM2 interaction. Part 1” (Bioorg Med Chem, 2013).

What was measured:
A549 [1] = test: Cytotoxicity against human A549 cells expressing wild type p53 assessed as growth inhibition after 72 hrs by SRB assay; type: functional, cell-based; settings: A549, 72 h
Outline: (§1)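 Cells seeded in 96-well plates, cultured overnight, then exposed to serial compound concentrations for 72 h. Fixed with 10% (w/v) TCA at 4 °C for 1 h, stained 30 min with 0.4% SRB in 1% acetic acid, washed with 1% acetic acid, bound dye dissolved in 10 mmol unbuffered Tris base, absorbance read at 515 nm. Inhibition calculated relative to untreated control wells; IC50 derived.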

PC-3 = test: Cytotoxicity against human p53-null PC3 cells assessed as growth inhibition after 72 hrs by SRB assay; type: functional, cell-based; settings: PC-3, 72 h; outline: as §1
[2] = biological target: Tumour suppressor p53/oncoprotein Mdm2 (Homo sapiens, UniProt Q00987); test: (§2) Inhibition of p53-MDM2 (unknown origin) interaction expressed in Escherichia coli BL-21 (DE3) after 1 hr by fluorescence polarization assay
Sequence of Tumour suppressor p53/oncoprotein Mdm2 (Homo sapiens, UniProt Q00987) (P04637 whole entry): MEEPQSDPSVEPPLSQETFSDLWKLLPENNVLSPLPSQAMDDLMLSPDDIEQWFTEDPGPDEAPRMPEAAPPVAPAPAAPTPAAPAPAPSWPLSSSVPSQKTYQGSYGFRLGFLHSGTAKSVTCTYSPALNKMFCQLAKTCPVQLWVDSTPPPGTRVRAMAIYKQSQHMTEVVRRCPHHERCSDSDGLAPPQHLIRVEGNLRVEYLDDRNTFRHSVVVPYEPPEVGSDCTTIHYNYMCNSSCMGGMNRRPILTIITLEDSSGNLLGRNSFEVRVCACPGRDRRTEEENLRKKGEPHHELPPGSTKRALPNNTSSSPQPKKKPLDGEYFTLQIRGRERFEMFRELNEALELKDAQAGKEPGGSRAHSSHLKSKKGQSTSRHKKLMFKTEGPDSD
Sequence of Tumour suppressor p53/oncoprotein Mdm2 (Homo sapiens, UniProt Q00987) (Q00987 whole entry): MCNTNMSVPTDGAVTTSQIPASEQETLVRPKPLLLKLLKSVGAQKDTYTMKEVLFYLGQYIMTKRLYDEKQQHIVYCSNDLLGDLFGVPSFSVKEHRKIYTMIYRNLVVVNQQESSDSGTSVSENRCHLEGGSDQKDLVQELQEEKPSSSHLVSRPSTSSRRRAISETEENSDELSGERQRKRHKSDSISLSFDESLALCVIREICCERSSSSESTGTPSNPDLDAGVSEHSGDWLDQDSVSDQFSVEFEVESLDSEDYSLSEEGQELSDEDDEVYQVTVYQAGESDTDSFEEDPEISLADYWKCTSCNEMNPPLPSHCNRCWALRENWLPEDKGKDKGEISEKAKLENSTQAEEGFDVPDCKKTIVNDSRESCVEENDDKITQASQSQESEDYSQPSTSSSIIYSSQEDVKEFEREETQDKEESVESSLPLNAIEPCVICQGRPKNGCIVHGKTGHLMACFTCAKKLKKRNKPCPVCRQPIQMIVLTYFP

A549 [3] = test: Selectivity ratio of IC50 for human p53-null PC3 cells to IC50 for human A549 cells expressing wild type p53; type: functional
[4] = biological target: Tumour suppressor p53/oncoprotein Mdm2 (Homo sapiens, UniProt P04637+Q00987); test: as §2
Sequence of Tumour suppressor p53/oncoprotein Mdm2 (Homo sapiens, UniProt P04637+Q00987) (P04637 whole entry): as the sequence (P04637 whole entry) above
Sequence of Tumour suppressor p53/oncoprotein Mdm2 (Homo sapiens, UniProt P04637+Q00987) (Q00987 whole entry): as the sequence (Q00987 whole entry) above

Compound | IC50 (A549 [1]) | IC50 (PC-3) | Ki [2] | Ratio IC50 (A549 [3]) | Ki [4]
CN1CCN(C(=O)c2c(N)sc(-c3ccc(Cl)cc3)c2-c2ccc(Cl)cc2)CC1 | 0.59 µM | 13.1 µM | 1520 nM | 22 | 
CC1CN(C(=O)c2c(N)sc(-c3ccc(Cl)cc3)c2-c2ccc(Cl)cc2)CCN1 (configuration not stated) | 4.93 µM | 7.21 µM | 17700 nM |  | 
CCCCNC(=O)c1c(N)sc(-c2ccc(Cl)cc2)c1-c1ccc(Cl)cc1 | 8.17 µM | 17.8 µM | 550 nM |  | 
CC(C)CNC(=O)c1c(N)sc(-c2ccc(Cl)cc2)c1-c1ccc(Cl)cc1 |  | 21 µM | 4130 nM |  | 
CC(C)(C)NC(=O)c1c(N)sc(-c2ccc(Cl)cc2)c1-c1ccc(Cl)cc1 | 8.85 µM | 15.1 µM | 810 nM |  | 
Nc1sc(-c2ccc(Cl)cc2)c(-c2ccc(Cl)cc2)c1C(=O)Nc1ccccc1 | 25 µM | > 50 µM | > 50000 nM |  | 
Nc1sc(-c2ccc(Cl)cc2)c(-c2ccc(Cl)cc2)c1C(=O)NCc1ccccc1 | 16.3 µM | 31.8 µM | 150 nM |  | 
COc1ccc(CNC(=O)c2c(N)sc(-c3ccc(Cl)cc3)c2-c2ccc(Cl)cc2)cc1 | 18.2 µM | 29.5 µM | 640 nM |  | 
CC(=O)Nc1sc(-c2ccc(Cl)cc2)c(-c2ccc(Cl)cc2)c1C(=O)N1CCCCC1 | 6.01 µM | 10.3 µM | 3570 nM |  | 
O=C(CCN1CCOCC1)Nc1sc(-c2ccc(Cl)cc2)c(-c2ccc(Cl)cc2)c1C(=O)N1CCCCC1 | > 25 µM | > 25 µM |  |  | Not Active
CS(=O)(=O)Nc1sc(-c2ccc(Cl)cc2)c(-c2ccc(Cl)cc2)c1C(=O)NC1CC1 |  |  | > 50000 nM |  | 
CCOC(=O)Nc1sc(-c2ccc(Cl)cc2)c(-c2ccc(Cl)cc2)c1C(=O)NC1CC1 | 39.8 µM | 27.6 µM |  |  | Not Active
O=C(NCCN1CCOCC1)Nc1sc(-c2ccc(Cl)cc2)c(-c2ccc(Cl)cc2)c1C(=O)NC1CC1 |  |  |  |  | Not Active
CCN(CC)CCNC(=O)Nc1sc(-c2ccc(Cl)cc2)c(-c2ccc(Cl)cc2)c1C(=O)NC1CC1 |  |  |  |  | Not Active
COC(=O)c1c(N)sc(-c2ccc(Cl)cc2)c1-c1ccc(Cl)cc1 |  |  | 1520 nM |  | 
Nc1sc(-c2ccc(Cl)cc2)c(-c2ccc(Cl)cc2)c1C(=O)NC1CC1 |  |  | 540 nM |  | 
Nc1sc(-c2ccc(Cl)cc2)c(-c2ccc(Cl)cc2)c1C(=O)NC1CCC1 | 12.5 µM | 24.8 µM | 1120 nM |  | 
Nc1sc(-c2ccc(Cl)cc2)c(-c2ccc(Cl)cc2)c1C(=O)NC1CCCC1 | 6.79 µM | 21.2 µM | 540 nM |  | 
Nc1sc(-c2ccc(Cl)cc2)c(-c2ccc(Cl)cc2)c1C(=O)NC1CCCCC1 |  |  | 230 nM |  | 
Nc1sc(-c2ccc(Cl)cc2)c(-c2ccc(Cl)cc2)c1C(=O)NC1CCC(O)CC1 (configuration not stated) | 0.25 µM | 5.67 µM | 990 nM | 22 | 
Nc1sc(-c2ccc(Cl)cc2)c(-c2ccc(Cl)cc2)c1C(=O)N1CCCC1 |  |  | 740 nM |  | 
Nc1sc(-c2ccc(Cl)cc2)c(-c2ccc(Cl)cc2)c1C(=O)N1CCCCC1 | 4.62 µM | 14.3 µM | 1210 nM |  | 
CC1CCN(C(=O)c2c(N)sc(-c3ccc(Cl)cc3)c2-c2ccc(Cl)cc2)CC1 | 1.75 µM | 5.75 µM | 800 nM |  | 
Nc1sc(-c2ccc(Cl)cc2)c(-c2ccc(Cl)cc2)c1C(=O)N1CCCCC1=O | 1.82 µM | 4.94 µM | 1550 nM |  | 
Nc1sc(-c2ccc(Cl)cc2)c(-c2ccc(Cl)cc2)c1C(=O)N1CCC(=O)CC1 | 2.01 µM | 1.34 µM | 2190 nM |  | 
Nc1sc(-c2ccc(Cl)cc2)c(-c2ccc(Cl)cc2)c1C(=O)N1CCC(=O)CC1=O | 4.09 µM | 9.23 µM | 3520 nM |  | 
Nc1sc(-c2ccc(Cl)cc2)c(-c2ccc(Cl)cc2)c1C(=O)N1CCOCC1 | 1.87 µM | 11.7 µM | 430 nM | 6 | 
Nc1sc(-c2ccc(Cl)cc2)c(-c2ccc(Cl)cc2)c1C(=O)N1CCNCC1 | 1.02 µM | 2.71 µM | 6810 nM |  | 
